Measurements published in ChEMBL document CHEMBL5104210, “Discovery of antipsychotic loxapine derivatives against intracellular multidrug-resistant bacteria” (RSC Med Chem, 2022).
pEC50: −log10 of the molar value. Calls of active or inactive are those of the source. The calls are words filed in the database; no cut-off is given here.

Legend:
[1] = Cytotoxicity against mouse RAW264.7 cells assessed as reduction in number of cells by DAPI staining based high-content image analysis; type: toxicity, cell-based
Procedure, shortened: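 RAW264.7 seeded 20 h, infected 1 h with RFP-expressing S. Typhimurium (MOI 50), 100 mg/L gentamicin 1 h, then compound with 20 mg/L gentamicin 24 h. Cells stained with CellTracker Green, fixed in 3.7% formaldehyde, DAPI 0.2 mg/L. Whole-well high-content imaging at 10×; viable cells counted as DAPI-stained nuclei; CC50 calculated.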

Salmonella typhimurium [2] = assay: Antibacterial activity against intracellular multidrug-resistant Salmonella typhimurium ATCC14028 infected in mouse RAW264.7 cells assessed as reduction in intracellular bacterial survival level by RFP staining based high-content image analysis; type: functional, organism-based, Salmonella enterica subsp. enterica serovar Typhimurium; details: Salmonella enterica, ATCC14028, RAW264.7
Procedure, shortened: (§1)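 RAW264.7 cells were seeded for 20 h, then infected for 1 h at MOI 50 with RFP-expressing bacteria (2 h subculture, OD600 0.6 ≈ 1×10^8 CFU/mL). Gentamicin 100 mg/L was given for 1 h, then compound plus 20 mg/L gentamicin for 24 h. Cells were stained with CellTracker Green, fixed, and stained with DAPI. Whole-well high-content imaging gave intracellular RFP intensity for EC50 and DAPI nuclei counts for CC50.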

[3] = Selectivity ratio of CC50 for cytotoxicity against mouse RAW264.7 cells to EC50 for antibacterial activity against intracellular multidrug-resistant Salmonella typhimurium ATCC14028 infected in mouse RAW264.7 cells; type: toxicity, cell-based; details: read-out: Ratio CC50/EC50; procedure, shortened: as §1
[4] = target: D(2) dopamine receptor (Homo sapiens) (UniProt P14416); assay: Inhibition of isotope-labelled spiperone binding to recombinant dopamine D2 receptor (unknown origin)
Procedure, shortened: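 Human recombinant D2L receptor expressed in CHO cells (20 μg) incubated with increasing compound concentrations and 0.16 nM [3H]spiperone in Tris-HCl pH 7.4, 120 min at 25°C. Bound radioligand measured by filtration, washing and counting. Nonspecific binding defined with 10 μM haloperidol. Run as a contract service.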

Salmonella typhimurium [5] = assay: Antibacterial activity against intracellular ciprofloxacin-resistant Salmonella typhimurium NL10 infected in mouse RAW264.7 cells assessed as reduction in number of intracellular bacteria incubated for 24 hrs in presence of gentamycin by CFU assay; type: functional, organism-based, Salmonella enterica subsp. enterica serovar Typhimurium; details: Salmonella enterica, NL10, RAW264.7, 24 h
Procedure, shortened: (§2)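 Bacteria were subcultured 1:100 from overnight LB cultures for 2 h at 37°C and resuspended in PBS to OD600 0.6. Host cells in 6-well plates were infected at MOI 25 for 1 h, treated with 100 mg/L gentamicin for 1 h, then given compound plus 20 mg/L gentamicin for 24 h. Cells were lysed in 0.1% Triton X-100, and lysates were serially diluted and plated on LB agar (37°C, 18 h) for CFU counts.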

Salmonella typhimurium [6] = assay: Antibacterial activity against intracellular multidrug-resistant Salmonella typhimurium ATCC14028 infected in mouse RAW264.7 cells assessed as reduction in number of intracellular bacteria incubated for 24 hrs in presence of gentamycin by CFU assay; type: functional, organism-based, Salmonella enterica subsp. enterica serovar Typhimurium; details: Salmonella enterica, ATCC14028, RAW264.7, 24 h; procedure, shortened: as §2
[7] = Cytotoxicity against human monocytic THP-1 cells assessed as reduction in cell viability in presence of gentamicin and measured after 24 hrs by MTT assay; type: toxicity, cell-based
Procedure, shortened: (§3)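 Cells were seeded and grown 20 h, then given test compound for 24 h. Media were DMEM + 10% heat-inactivated FBS (RAW264.7, J774.1, INT-407), RPMI 1640 + 10% FBS (THP-1) and McCoy's 5A + 10% FBS (HT-29, HCT-116), at 37°C and 5% CO2. MTT was added at 0.5 g/L for 1 h, formazan dissolved in DMSO, and A570 read. CC50 was calculated by curve fitting.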

[8] = Cytotoxicity against human HCT-116 cells assessed as reduction in cell viability in presence of gentamicin and measured after 24 hrs by MTT assay; type: toxicity, cell-based; procedure, shortened: as §3
[9] = Cytotoxicity against PMA induced human macrophagic THP-1 cells assessed as reduction in cell viability in presence of gentamicin and measured after 24 hrs by MTT assay; type: toxicity, cell-based; details: PMA induced macrophagic THP-1 cells; procedure, shortened: as §3
Staphylococcus aureus = assay: Antibacterial activity against methicillin-resistant Staphylococcus aureus USA 300 infected in mouse RAW264.7 cells assessed as reduction in number of viable intracellular bacteria incubated for 24 hrs by CFU assay; type: functional, organism-based; details: USA 300, RAW264.7, 24 h; procedure, shortened: as §2
Salmonella typhi = assay: Antibacterial activity against Salmonella typhi infected in mouse RAW264.7 cells assessed as reduction in number of viable intracellular bacteria incubated for 24 hrs by CFU assay; type: functional, organism-based, Salmonella enterica subsp. enterica serovar Typhi; details: Salmonella enterica, RAW264.7, 24 h; procedure, shortened: as §2
Salmonella typhimurium [10] = assay: Antibacterial activity against intracellular multidrug-resistant Salmonella typhimurium ATCC14028 infected in PMA induced human macrophagic THP-1 cells assessed as reduction in viability of intracellular bacteria incubated for 24 hrs in presence of gentamicin by CFU assay; type: functional, organism-based, Salmonella enterica subsp. enterica serovar Typhimurium; details: Salmonella enterica, ATCC14028, THP-1, 24 h; procedure, shortened: as §2
Salmonella typhimurium [11] = assay: Antibacterial activity against intracellular multidrug-resistant Salmonella typhimurium ATCC14028 infected in human Intestine 407 cells assessed as reduction in viability of intracellular bacteria incubated for 24 hrs in presence of gentamicin by CFU assay; type: functional, organism-based, Salmonella enterica subsp. enterica serovar Typhimurium; details: Salmonella enterica, ATCC14028, Intestine 407, 24 h; procedure, shortened: as §2
Salmonella typhimurium [12] = assay: Antibacterial activity against intracellular multidrug-resistant Salmonella typhimurium ATCC14028 infected in human HCT-116 cells assessed as reduction in viability of intracellular bacteria incubated for 24 hrs in presence of gentamicin by CFU assay; type: functional, organism-based, Salmonella enterica subsp. enterica serovar Typhimurium; details: Salmonella enterica, ATCC14028, HCT-116, 24 h; procedure, shortened: as §2
Yersinia enterocolitica = assay: Antibacterial activity against Yersinia enterocolitica infected in mouse RAW264.7 cells assessed as reduction in number of viable intracellular bacteria incubated for 24 hrs by CFU assay; type: functional, organism-based; details: RAW264.7, 24 h
Procedure, shortened: (§4)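 RAW264.7 macrophages in DMEM + 10% heat-inactivated FBS infected 1 h at MOI 25 with bacteria (overnight LB culture diluted 1:100, grown 2 h at 37°C, resuspended in PBS to OD600 0.6). Washed, 100 mg/L gentamicin 1 h, then compound plus 20 mg/L gentamicin for 24 h. Lysed in 0.1% Triton X-100/PBS 10 min at 37°C, lysates serially diluted onto LB agar, colonies counted after 18 h at 37°C.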

[13] = Cytotoxicity against human Intestine 407 cells assessed as reduction in cell viability in presence of gentamicin and measured after 24 hrs by MTT assay; type: toxicity, cell-based; procedure, shortened: as §3
Salmonella typhimurium [14] = assay: Antibacterial activity against intracellular multidrug-resistant Salmonella typhimurium ATCC14028 infected in mouse J774.1 cells assessed as reduction in viability of intracellular bacteria incubated for 24 hrs in presence of gentamicin by CFU assay; type: functional, organism-based, Salmonella enterica subsp. enterica serovar Typhimurium; details: Salmonella enterica, ATCC14028, J774.1, 24 h; procedure, shortened: as §2
Salmonella typhimurium [15] = assay: Antibacterial activity against intracellular multidrug-resistant clinical isolate Salmonella typhimurium CGC18 infected in mouse RAW264.7 cells assessed as reduction in number of intracellular bacteria incubated for 24 hrs in presence of gentamycin by CFU assay; type: functional, organism-based, Salmonella enterica subsp. enterica serovar Typhimurium; details: Salmonella enterica, CGC18, RAW264.7, 24 h; procedure, shortened: as §2
Salmonella typhimurium [16] = assay: Antibacterial activity against intracellular multidrug-resistant Salmonella typhimurium ATCC14028 infected in human HT-29 cells assessed as reduction in viability of intracellular bacteria incubated for 24 hrs in presence of gentamicin by CFU assay; type: functional, organism-based, Salmonella enterica subsp. enterica serovar Typhimurium; details: Salmonella enterica, ATCC14028, HT-29, 24 h; procedure, shortened: as §2
Listeria monocytogenes = assay: Antibacterial activity against Listeria monocytogenes infected in mouse RAW264.7 cells assessed as reduction in number of viable intracellular bacteria incubated for 24 hrs by CFU assay; type: functional, organism-based; details: RAW264.7, 24 h; procedure, shortened: as §4
Salmonella typhimurium [17] = assay: Antibacterial activity against intracellular multidrug-resistant Salmonella typhimurium ATCC14028 infected in human monocytic THP-1 cells assessed as reduction in viability of intracellular bacteria incubated for 24 hrs in presence of gentamicin by CFU assay; type: functional, organism-based, Salmonella enterica subsp. enterica serovar Typhimurium; details: Salmonella enterica, ATCC14028, THP-1, 24 h; procedure, shortened: as §2
[18] = Cytotoxicity against mouse RAW264.7 cells assessed as reduction in cell viability measured after 24 hrs by MTT assay; type: toxicity, cell-based; procedure, shortened: as §3
[19] = Cytotoxicity against human HT-29 cells assessed as reduction in cell viability in presence of gentamicin and measured after 24 hrs by MTT assay; type: toxicity, cell-based; procedure, shortened: as §3
[20] = Cytotoxicity against mouse J774.1 cells assessed as reduction in cell viability in presence of gentamicin and measured after 24 hrs by MTT assay; type: toxicity, cell-based; procedure, shortened: as §3

Sequence of D(2) dopamine receptor (Homo sapiens) (P14416 whole entry): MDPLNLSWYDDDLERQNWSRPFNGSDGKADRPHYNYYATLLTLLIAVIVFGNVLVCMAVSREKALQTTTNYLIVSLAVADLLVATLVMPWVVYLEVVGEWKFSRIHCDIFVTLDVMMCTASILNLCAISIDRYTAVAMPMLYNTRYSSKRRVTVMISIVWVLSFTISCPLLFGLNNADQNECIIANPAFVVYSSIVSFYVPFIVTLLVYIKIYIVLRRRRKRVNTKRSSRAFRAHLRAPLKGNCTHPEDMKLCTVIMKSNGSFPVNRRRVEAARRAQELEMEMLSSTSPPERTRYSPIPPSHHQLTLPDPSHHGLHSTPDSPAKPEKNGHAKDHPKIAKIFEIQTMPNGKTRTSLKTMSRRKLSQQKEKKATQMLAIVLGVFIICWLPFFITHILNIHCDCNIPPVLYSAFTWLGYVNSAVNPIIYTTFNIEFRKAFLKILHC

SMILES | CC50 [1] | pEC50 (Salmonella typhimurium [2]) | selectivity ratio [3] | further results
NCC(=O)Nc1ccc(-n2nc(C(F)(F)F)cc2-c2ccc3c(ccc4ccccc43)c2)cc1 [AR-12] | 7.7 µM |  |  | 
Clc1ccc2c(c1)C(NCCN1CCCC1)=Nc1ccccc1O2 | 26.6 µM | 5.31 | 5.4 | 
Clc1ccc2c(c1)C(NCCN1CCCCC1)=Nc1ccccc1O2 | 22.2 µM | 5.36 | 5.1 | 
Clc1ccc2c(c1)C(NCc1ccccc1)=Nc1ccccc1O2 | 60.8 µM | 4.71 | 3.1 | 
Clc1ccc2c(c1)C(NCCN1CCOCC1)=Nc1ccccc1O2 | 84.7 µM | 4.50 | 2.6 | 
CC(C)CCNC1=Nc2ccccc2Oc2ccc(Cl)cc21 | 70.1 µM | 4.26 | 1.3 | 
O=C1CCCN1CCCNC1=Nc2ccccc2Oc2ccc(Cl)cc21 | > 90 µM | < 4.05 |  | 
CCC(CC)NC1=Nc2ccccc2Oc2ccc(Cl)cc21 | 72.8 µM | 4.55 | 2.6 | 
Clc1ccc2c(c1)C(N1CCNCC1)=Nc1ccccc1O2 [AMOXAPINE] | 107 µM | 5.14 | 14.8 | inhibition [4]: Active
Fc1ccc(CCNC2=Nc3ccccc3Oc3ccc(Cl)cc32)cc1 | > 90 µM | 4.35 | > 2 | 
CCCNC1=Nc2ccccc2Oc2ccc(Cl)cc21 | 112 µM | 4.25 | 2 | 
CN1CCCC1CCNC1=Nc2ccccc2Oc2ccc(Cl)cc21 (stereo not drawn) | 23 µM | 5.91 | 18.9 | 
Clc1ccc2c(c1)C(NCCc1ccncc1)=Nc1ccccc1O2 | 51.1 µM | 4.73 | 2.8 | 
Clc1ccc2c(c1)C(NCCCN1CCCC1)=Nc1ccccc1O2 | 16.3 µM | 5.95 | 14.6 | 
Clc1ccc2c(c1)C(NCCc1cccnc1)=Nc1ccccc1O2 | 74 µM | 4.42 | 1.9 | 
Clc1ccc2c(c1)C(NCCN1CCNCC1)=Nc1ccccc1O2 | 23.4 µM | 6.41 | 60 | pEC50 (Salmonella typhimurium [5]): 6.19; pEC50 (Salmonella typhimurium [6]): 6.62; CC50 at 24 h [7]: 28.4 µM; CC50 at 24 h [8]: 41 µM; CC50 at 24 h [9]: 30.3 µM; pEC50 (Staphylococcus aureus): 5.76; pEC50 (Salmonella typhi): 6.55; pEC50 (Salmonella typhimurium [10]): 6.66; pEC50 (Salmonella typhimurium [11]): 5.52; pEC50 (Salmonella typhimurium [12]): 5.61; pEC50 (Yersinia enterocolitica): 6.08; CC50 at 24 h [13]: 40.5 µM; pEC50 (Salmonella typhimurium [14]): 6.66; pEC50 (Salmonella typhimurium [15]): 6.20; pEC50 (Salmonella typhimurium [16]): 5.39; pEC50 (Listeria monocytogenes): 5.82; pEC50 (Salmonella typhimurium [17]): 5.75; CC50 at 24 h [18]: 20.7 µM; CC50 at 24 h [19]: 32.5 µM; CC50 at 24 h [20]: 15.4 µM
CN(C)CCNC1=Nc2ccccc2Oc2ccc(Cl)cc21 | 34.6 µM | 5.44 | 9.5 | 
Clc1ccc2c(c1)C(NCCCN1CCCCC1)=Nc1ccccc1O2 | 19.6 µM | 5.95 | 17.5 | 
Oc1ccc(CCNC2=Nc3ccccc3Oc3ccc(Cl)cc32)cc1 | 52.1 µM | 4.47 | 1.6 | 
Clc1ccc2c(c1)C(NCC1CC1)=Nc1ccccc1O2 | 80.3 µM | 4.36 | 1.8 | 
Clc1ccc2c(c1)C(NCCc1ccc(Cl)c(Cl)c1)=Nc1ccccc1O2 | 82.7 µM | 4.51 | 2.7 | 
Clc1ccc2c(c1)C(NCCc1ccccc1)=Nc1ccccc1O2 | 56.3 µM | 4.67 | 2.7 | 
O=C(CNC1=Nc2ccccc2Oc2ccc(Cl)cc21)N1CCCC1 | > 90 µM | < 4.05 |  | 
Clc1ccc(CCNC2=Nc3ccccc3Oc3ccc(Cl)cc32)cc1 | > 90 µM | 4.27 | > 1.7 | 
CCCCCNC1=Nc2ccccc2Oc2ccc(Cl)cc21 | 72.7 µM | 4.27 | 1.3 | 
O=C(O)c1cn(C2CC2)c2cc(N3CCNCC3)c(F)cc2c1=O [CIPROFLOXACIN] |  | 6.82 |  | 
